Assay outcomes (PubChem)
Apaf-1 inh = blocks human Apaf-1 apoptosome activity | O14727 | reconstituted apoptosome caspase-3 activity, DEVD-Rh110 fluorescence | inhibition, % at 20 µM | 0.71% of 330,000 active; active means inhibition of at least 40% at 20 µM
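Assay system: Apoptosome proteins | Medium: pH 7.5 Hepes buffer with CHAPS, BSA, DTT | Also added: Cytochrome c and DEVD-Rh110 substrate | Times: 30 min plus 50 min, RT | Detection: Rhodamine 110 fluorescence at Ex 480/Em 540 nm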
SENP8 block-1 = inhibitors of human SENP8 protease; Q96LD8; 0.64% of 360,000 active; recombinant SENP8, Nedd8 substrate fluorescence; inhibition, % at 20 µM; in the data active means inhibition mostly above about 40%, no sharp cut-off; inactive means mostly below about 27%
SENP8 block-2 = blocks the human protease SENP8 | Q96LD8 | purified SENP8, Z-RLRGG-aminoluciferin cleavage, luminescence | inhibition, % at 10 µM | 1.2% of 330,000 active; in the data active means inhibition above about 50%
SENP7 block = blocks the human protease SENP7. Q9BQF6. recombinant SENP7, Z-RLRGG-aminoluciferin luminescence, 40 min. inhibition, % at 5 µM. 1.5% of 330,000 active. AID 434973;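 active means inhibition above about 50% at the single test dose, limit read from the data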
UBC13 polyUb = inhibitors of human UBC13 polyubiquitin chain formation; TR-FRET; inhibition, % at 20 µM; 0.47% of 330,000 active; AID 485273; in the data active means inhibition above about 45%, passing the limit was not always enough
SENP6 inh = blocks the human protease SENP6. Q9GZR1. Recombinant SENP6 catalytic domain, aminoluciferin luminescence. inhibition, % at 10 µM. 1.8% of 330,000 active;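 active means inhibition above about 50% at the single tested dose, limit read from the data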
Target sequence (Q9GZR1 628-1112 limits assumed): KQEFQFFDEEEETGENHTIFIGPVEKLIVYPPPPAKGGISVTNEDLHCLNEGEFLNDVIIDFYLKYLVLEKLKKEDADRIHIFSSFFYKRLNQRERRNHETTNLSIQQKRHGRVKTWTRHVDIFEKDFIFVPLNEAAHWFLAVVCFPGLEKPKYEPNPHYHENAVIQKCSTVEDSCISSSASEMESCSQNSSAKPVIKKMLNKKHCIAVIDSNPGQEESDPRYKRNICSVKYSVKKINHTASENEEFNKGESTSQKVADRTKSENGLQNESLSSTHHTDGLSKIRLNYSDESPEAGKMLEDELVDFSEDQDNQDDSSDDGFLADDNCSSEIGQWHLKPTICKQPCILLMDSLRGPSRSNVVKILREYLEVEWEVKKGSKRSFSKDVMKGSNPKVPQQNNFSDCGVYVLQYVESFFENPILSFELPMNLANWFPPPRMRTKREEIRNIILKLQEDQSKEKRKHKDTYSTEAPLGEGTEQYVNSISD
SENP8 confirm = confirmation of human SENP8 protease inhibitors; shares compounds with SENP7 block; Recombinant SENP8, Z-RLRGG-aminoluciferin luminescence, 60 min; inhibition, % at 12.5 µM; 40% of 6,200 active; AID 488912;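 active means mean inhibition across replicates above about 50%, limit read from the data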
SENP6 confirm = confirmation of human SENP6 protease inhibitors | shares compounds with SENP7 block | 58% of 6,200 active | recombinant SENP6, Z-RLRGG-aminoluciferin luminescence | AID 488915 | inhibition, % at 12.5 µM
SENP7 conf = human SENP7 inhibition, confirmed; shares compounds with SENP7 block; recombinant SENP7, Z-RLRGG-aminoluciferin luminescence, 40 min; inhibition, % at 12.5 µM; 69% of 6,200 active; AID 488917
Casp3 select = inhibits human caspase-3 in SENP selectivity test | shares compounds with SENP7 block | purified caspase-3, Z-DEVD-aminoluciferin luminescence, 60 min | inhibition, % at 12.5 µM | 60% of 6,200 active | AID 488918;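 active means mean inhibition above about 50%, limit read from the data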
Target sequence (P42574 28-227 limits assumed): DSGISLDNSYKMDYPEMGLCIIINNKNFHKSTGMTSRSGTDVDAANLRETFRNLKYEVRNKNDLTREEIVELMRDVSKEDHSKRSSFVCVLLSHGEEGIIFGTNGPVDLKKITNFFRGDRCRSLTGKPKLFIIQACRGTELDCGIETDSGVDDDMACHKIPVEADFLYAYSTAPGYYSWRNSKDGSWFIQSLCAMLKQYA
SENP luc ctr = counter-screen for SENP inhibitors: luminescence interference. shares compounds with SENP7 block. Pre-incubated SENP8/Z-RLRGG-aminoluciferin, luciferase luminescence interference. inhibition, % at 12.5 µM. 39% of 6,200 active. AID 488919;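 active means mean inhibition above about 50% when retested at one dose, limit read from the data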
Each line names hits and unclear results; the compound was inactive in the other large screens (follow-up assays come after a bar, where shown). This is a sample that favours compounds with a hit; in the whole collection about 3.1% have one here.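 How the source made its calls, unless noted: active means mean inhibition above about 50% in the one-dose retest (limit read from the data); inactive means the rest.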

O=C(NC(=O)c1ccccc1)Nc1ccc(Cl)cn1	SENP7 block 72 | SENP8 confirm inactive | SENP6 confirm inactive | SENP7 conf inactive | Casp3 select inactive | SENP luc ctr inactive
O=C(Nc1nc2ccccc2s1)c1cccc(N2C(=O)CCC2=O)c1	none
Cc1ccc(O)c(C2=Nc3ccccc3C2(C)C)c1	SENP7 block 56, SENP6 inh 71 | SENP8 confirm inactive | SENP6 confirm 64 | SENP7 conf 89 | Casp3 select inactive | SENP luc ctr inactive
Cc1cccn2cc(-c3ccc(F)cc3)nc12	SENP8 block-2 78, SENP7 block 91, SENP6 inh 93 | SENP8 confirm inactive | SENP6 confirm 87 | SENP7 conf 99 | Casp3 select 90 | SENP luc ctr 82
O=C(COC(=O)c1ccc(F)cc1Cl)NC1CC1	none (no result: Apaf-1 inh, SENP8 block-2, SENP7 block, UBC13 polyUb, SENP6 inh)
CC(C)(C)C(=O)Nc1ccc(-c2nc3ccccc3c(=O)o2)cc1	SENP7 block 68, SENP6 inh 62 | SENP8 confirm inactive | SENP6 confirm inactive | SENP7 conf inactive | Casp3 select inactive | SENP luc ctr inactive
C[C@H](NC(=O)c1nc[nH]c1C(=O)NC1CCNCC1)C(=O)OCc1ccccc1	none (no result: SENP8 block-1)
O=C(NC1CCCCC1)C(c1ccncc1)n1c(=O)c(-c2cc3ccccc3[nH]2)nc2ccccc21 (stereo not drawn)	none (no result: Apaf-1 inh, SENP8 block-2, SENP7 block, UBC13 polyUb, SENP6 inh)
C#CCOCCOCCOCCNc1nc(N2CCN(C(=O)Cn3cc(CCCCN)nn3)CC2)nc(N2CCN(C(=O)Cn3cc(CC(C)O)nn3)CC2)n1 (stereo not drawn)	none
C=C(C(=O)Oc1ccccc1C(C)(C)C)c1ccccc1	none (no result: SENP8 block-1)
Clc1ccc(-c2cc3ccccc3[nH]2)cc1	SENP6 inh 71 | SENP8 confirm inactive | SENP6 confirm inactive | SENP7 conf 78 | Casp3 select inactive | SENP luc ctr inactive
CCc1ccc(N(C(=O)c2snc(C(N)=O)c2N)C(C(=O)NCC2CCCO2)c2cccs2)cc1 (stereo not drawn)	none
Cc1ccc(/C=C2/CCc3c([nH]c4ccccc34)C2=O)cc1	SENP7 block 68 | SENP8 confirm inactive | SENP6 confirm inactive | SENP7 conf inactive | Casp3 select inactive | SENP luc ctr inactive
CC(C)c1nnc(NC(=O)c2sc3ccccc3c2Cl)s1	none
Cc1cc(-c2nc3ccccc3[nH]2)ccc1N	SENP8 block-2 70, SENP7 block 91, SENP6 inh 50 | SENP8 confirm 87 | SENP6 confirm 86 | SENP7 conf 99 | Casp3 select 93 | SENP luc ctr 87
CSc1ccccc1-c1nnc(-c2ccc(C)cc2)o1	none
Cc1ncsc1C(=O)Nc1nc2c(s1)CCCC2	SENP8 block-2 92, SENP7 block 99, SENP6 inh 96 | SENP8 confirm 52 | SENP6 confirm 98 | SENP7 conf 103 | Casp3 select 98 | SENP luc ctr 53
CC(C(=O)O)c1ccc(C(=O)c2ccccc2)s1 (stereo not drawn)	SENP8 block-2 52, SENP6 inh 68 | SENP8 confirm 62 | SENP6 confirm 52 | SENP7 conf 79 | Casp3 select 88 | SENP luc ctr 61
Cc1ccc2nc(NC(=O)c3ccccc3F)sc2c1	SENP8 block-2 81, SENP7 block 91, SENP6 inh 86 | SENP8 confirm inactive | SENP6 confirm 76 | SENP7 conf 50 | Casp3 select 64 | SENP luc ctr inactive
COc1ccc([C@H]2C[C@@H](O)[C@H](n3cc(C4CC4)nn3)CN2C(=O)C2CCCCC2)cc1	none (no result: Apaf-1 inh, SENP8 block-2, SENP7 block, UBC13 polyUb, SENP6 inh)
c1csc(-c2ccc(N3CCOCC3)nn2)c1	SENP7 block 67, SENP6 inh 54 | SENP8 confirm 57 | SENP6 confirm 56 | SENP7 conf 86 | Casp3 select 88 | SENP luc ctr 63
COc1ccc(C)cc1NC(=O)Nc1cccc(C(=O)O)c1	none
CCOC(=O)[C@]12CCC=C1N(Cc1ccc(Cl)cc1Cl)C(=O)[C@H](CC(=O)NCCCN1CCCC1=O)C2	none (no result: Apaf-1 inh, SENP8 block-2, SENP7 block, UBC13 polyUb, SENP6 inh)
COc1ccc(C(=O)/C=C2\Sc3ccccc3N2C)cc1	SENP7 block 53 | SENP8 confirm 74 | SENP6 confirm 77 | SENP7 conf 92 | Casp3 select 77 | SENP luc ctr inactive
CNc1cncc(-c2cc(OC)c(OC)c(OC)c2)n1	none (no result: Apaf-1 inh, SENP8 block-2, SENP7 block, UBC13 polyUb, SENP6 inh)
O=C(CC[C@H]1O[C@@H](n2cnc3c(NC(=O)c4ccccc4)ncnc32)[C@H](O)[C@@H]1O)NCCc1cc2ccccc2[nH]1	none (no result: Apaf-1 inh, SENP8 block-2, SENP7 block, UBC13 polyUb, SENP6 inh)
Cc1cc([N+](=O)[O-])nn1CCCC(=O)Nc1c(C)n(C)n(-c2ccccc2)c1=O	none
CCOc1cc(/C=N/O)cc(Br)c1OCC	none
Cn1c(=N)n(CC(=O)c2ccc(F)cc2)c2ccccc21	SENP6 inh 62 | SENP8 confirm inactive | SENP6 confirm inactive | SENP7 conf inactive | Casp3 select inactive | SENP luc ctr 62
CC(=O)Nc1ccc(NC(=O)/C=C/c2ccc3c(c2)OCO3)cc1	none
NC(=O)c1ccccc1N/C=C/C(=O)c1ccccc1	SENP8 block-2 88, SENP7 block 91, SENP6 inh 94 | SENP8 confirm 87 | SENP6 confirm 95 | SENP7 conf 102 | Casp3 select 96 | SENP luc ctr 81
CC1(C(=O)Nc2ccc(Cl)c(Cl)c2)CCN1C(=O)C1CCCCC1 (stereo not drawn)	none (no result: Apaf-1 inh, SENP8 block-2, SENP7 block, UBC13 polyUb, SENP6 inh)
CCN(CC)c1ccc2cc(-c3nc4ccccc4n3C)c(=O)oc2c1	none (no result: Apaf-1 inh, SENP8 block-2, SENP7 block, UBC13 polyUb, SENP6 inh)
O=C(Nc1nccs1)c1sc2ccccc2c1Cl	SENP8 block-2 75, SENP7 block 71, SENP6 inh 88 | SENP8 confirm inactive | SENP6 confirm 58 | SENP7 conf 91 | Casp3 select 70 | SENP luc ctr inactive
O=C(/C=C/Nc1ccc(F)c(Cl)c1)c1ccco1	SENP6 inh 70 | SENP8 confirm 67 | SENP6 confirm 66 | SENP7 conf 88 | Casp3 select 56 | SENP luc ctr inactive
CCOC(=O)c1c(NC(=O)CSc2nc3ccccc3[nH]2)sc2c1CC(C)(C)NC2(C)C	none
Cc1ccc([C@H]2C(C(=O)O)=CCN2S(=O)(=O)c2ccc(C)cc2)cc1	none (no result: Apaf-1 inh, SENP8 block-2, SENP7 block, UBC13 polyUb, SENP6 inh)
C#CCOCCOCCOCCNc1nc(N2CCOCC2)nc(N2CCN(C(=O)CCCCCCCCCCNC(=O)[C@@H]([C@H](C)O)n3cc(C)nn3)CC2)n1	none
